In publication PMC9594912 (International Journal of Nanomedicine, 2022):

What was measured:
In vitro drug release = format: physicochemical; conditions: PBS (pH 7.4), 24 hours, 37°C
In short: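 Dialysis bags holding 2 mL of free suspension or liposomes with equal drug content. Immersed in 60 mL PBS pH 7.4, SGF or SIF, each with 0.5% Tween-80, shaken at 37°C, 100 rpm. 1 mL withdrawn at intervals and replaced with fresh medium. Drug quantified by HPLC (C18, methanol:water 80:20, 254 nm). Cumulative release % calculated with sampling correction, then fitted to kinetic models.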

[1] = tested on: intestinal segments (duodenum, jejunum, ileum and colon); experiment: In situ single-pass intestinal perfusion; format: in vivo, rats; conditions: 125, 250, 500 μg/mL; taken to indicate passive diffusion
MRP2 [2] = biological target: MRP2 (Rattus norvegicus, UniProt Q63120); experiment: SPIP with MRP2 inhibitor indomethacin; format: in vivo, rats; conditions: Indo 200 μmol/L; increase taken to indicate a substrate of MRP2
BCRP [3] = biological target: T1, BCRP (Rattus norvegicus, UniProt Q80W57); experiment: SPIP with BCRP inhibitor reserpine; format: in vivo, rats; conditions: Res 50 μmol/L; increase taken to indicate a substrate of BCRP
T1 sequence (Q80W57 1-657): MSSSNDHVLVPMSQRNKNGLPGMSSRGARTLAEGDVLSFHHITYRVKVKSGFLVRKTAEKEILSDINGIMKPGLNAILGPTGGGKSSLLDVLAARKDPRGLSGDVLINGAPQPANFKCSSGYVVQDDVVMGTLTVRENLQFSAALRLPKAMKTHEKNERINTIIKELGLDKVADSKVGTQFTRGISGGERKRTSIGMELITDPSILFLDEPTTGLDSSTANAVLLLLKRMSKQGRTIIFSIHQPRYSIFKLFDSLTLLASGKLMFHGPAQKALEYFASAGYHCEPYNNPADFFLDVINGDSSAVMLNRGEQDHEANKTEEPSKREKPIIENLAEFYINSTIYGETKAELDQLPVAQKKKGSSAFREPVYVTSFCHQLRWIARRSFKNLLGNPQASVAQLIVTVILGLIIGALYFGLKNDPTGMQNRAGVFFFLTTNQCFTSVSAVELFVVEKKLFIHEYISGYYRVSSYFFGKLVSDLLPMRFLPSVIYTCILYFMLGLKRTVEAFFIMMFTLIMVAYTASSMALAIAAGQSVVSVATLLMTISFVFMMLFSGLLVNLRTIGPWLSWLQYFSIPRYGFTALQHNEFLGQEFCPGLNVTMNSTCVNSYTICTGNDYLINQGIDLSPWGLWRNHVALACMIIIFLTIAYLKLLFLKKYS

Caco-2 cells = experiment: Caco-2 cell viability, MTT assay; format: cell-based, human
In short: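 Caco-2 cells seeded at 10,000/well in 96-well plates and grown 24 h at 37°C, 5% CO2. Exposed to increasing concentrations of free or liposomal test compound for 4 h, with α-MEM as negative control. Then 0.5% MTT added for 4 h at 37°C, formazan dissolved in DMSO, A490 read. Viability expressed as percent of control.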

[4] = Transport study in Caco-2 cell monolayer; format: in vitro ADME; conditions: human, Caco-2, pH 7.4
In short: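 Caco-2 cells grown in α-MEM with 20% FBS, 1% NEAA, 4 mM glutamine and pen/strep. Seeded on transwells and cultured 21 days; monolayers with TEER >300 Ω·cm2 used. In pH 7.4 HBSS, free or liposomal test compound (2.5, 5, 10 μg/mL) added apically (A→B) or basolaterally (B→A). Receiver sampled at 30–180 min with replacement. Triplicate runs; Papp from ΔQ/Δt, area and C0; efflux ratio derived.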

P-gp [5] = biological target: P-gp (Homo sapiens, UniProt P08183); experiment: Caco-2 transport with P-gp inhibitor Ver; format: in vitro ADME; conditions: Ver 100 μmol/L; increase taken to indicate a substrate of P-gp
In short: (§1)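 Bidirectional transport across 21-day Caco-2 monolayers (TEER >300 Ω·cm2) in pH 7.4 HBSS. Free or liposomal test compound at 2.5, 5, 10 μg/mL, with efflux inhibitor added: verapamil 100 μmol/L (P-gp), indomethacin 200 μmol/L (MRP2) or reserpine 50 μmol/L (BCRP). Receiver sampled at 30–180 min with replacement. Triplicate runs; Papp from ΔQ/Δt, area and C0.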

MRP2 [6] = biological target: MRP2 (Homo sapiens, UniProt Q92887); experiment: Caco-2 transport with MRP2 inhibitor Indo; format: in vitro ADME; conditions: Indo 200 μmol/L; increase taken to indicate a substrate of MRP2
In short: as §1

BCRP [7] = biological target: T2, BCRP (Homo sapiens, UniProt Q9UNQ0); experiment: Caco-2 transport with BCRP inhibitor Res; format: in vitro ADME; conditions: Res 50 μmol/L; increase taken to indicate a substrate of BCRP
T2 sequence (Q9UNQ0 1-655): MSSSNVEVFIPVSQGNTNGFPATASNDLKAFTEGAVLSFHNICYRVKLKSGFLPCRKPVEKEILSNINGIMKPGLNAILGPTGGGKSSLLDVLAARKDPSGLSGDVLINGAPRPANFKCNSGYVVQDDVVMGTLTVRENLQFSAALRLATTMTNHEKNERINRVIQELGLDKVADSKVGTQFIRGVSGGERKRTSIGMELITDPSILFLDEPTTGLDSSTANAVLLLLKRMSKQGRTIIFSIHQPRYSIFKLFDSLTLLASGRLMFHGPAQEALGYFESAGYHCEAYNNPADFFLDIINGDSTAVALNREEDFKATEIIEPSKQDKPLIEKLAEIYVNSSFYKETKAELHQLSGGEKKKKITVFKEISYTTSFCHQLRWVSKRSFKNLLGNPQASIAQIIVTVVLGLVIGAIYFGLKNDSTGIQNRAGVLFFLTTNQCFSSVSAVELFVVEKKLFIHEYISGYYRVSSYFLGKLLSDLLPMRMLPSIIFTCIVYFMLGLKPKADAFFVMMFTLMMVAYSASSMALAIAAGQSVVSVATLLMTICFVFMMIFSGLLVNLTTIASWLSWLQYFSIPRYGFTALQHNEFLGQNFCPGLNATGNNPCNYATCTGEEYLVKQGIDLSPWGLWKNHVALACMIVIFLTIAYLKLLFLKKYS
In short: as §1

[8] = RAW264.7 cell viability, MTT assay; format: cell-based; conditions: mouse, RAW 264.7 macrophages
In short: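 Log-phase RAW264.7 macrophages seeded at 10,000/well in 96-well plates and grown 24 h. Treated for 24 h with graded concentrations of free or liposomal test compound, 6 replicate wells per group. Then 0.5% MTT added for 4 h, formazan dissolved in DMSO, absorbance read at 490 nm.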

[9] = tested on: RAW264.7 macrophages stimulated by LPS; experiment: NO release and ELISA of TNF-α, IL-6 and IL-10 in LPS-stimulated RAW264.7; format: cell-based, mouse; conditions: LPS 1 µg/mL, paeonol 5 μg/mL, Pae-Lips 2.5, 5, 10 μg/mL
In short: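 RAW264.7 cells (DMEM, 20% FBS, 37°C, 5% CO2) seeded at 15,000/well and grown 24 h. Pretreated 2 h with free test compound (5 μg/mL final) or liposomes (2.5, 5, 10 μg/mL final). Then stimulated with LPS 1 µg/mL final (unstimulated control kept) for 20 h. Supernatant NO measured by kit; IL-6, TNF-α and IL-10 by ELISA.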

P-gp [10] = experiment: SPIP with P-gp inhibitor verapamil; conditions: Ver 100 μmol/L; increase taken to indicate a substrate of P-gp
UC induced by DSS = experiment: DSS colitis: histological examination of colon; format: in vivo, Balb/c mice; conditions: SASP 500 mg/kg; Pae-Lips-H 400 mg/kg
In short: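 Male Balb/c mice (10 weeks, n = 6/group) given 3% (w/v) DSS in drinking water for 7 days. Dosed by gavage twice daily, suspended in 0.5% CMC-Na. Distal colon (~2 cm) fixed in 10% formaldehyde and HE-stained. Scored for mucosal inflammation severity, lesion extent and crypt damage.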

Sequence of P-gp (Homo sapiens, UniProt P08183) (P08183 whole entry): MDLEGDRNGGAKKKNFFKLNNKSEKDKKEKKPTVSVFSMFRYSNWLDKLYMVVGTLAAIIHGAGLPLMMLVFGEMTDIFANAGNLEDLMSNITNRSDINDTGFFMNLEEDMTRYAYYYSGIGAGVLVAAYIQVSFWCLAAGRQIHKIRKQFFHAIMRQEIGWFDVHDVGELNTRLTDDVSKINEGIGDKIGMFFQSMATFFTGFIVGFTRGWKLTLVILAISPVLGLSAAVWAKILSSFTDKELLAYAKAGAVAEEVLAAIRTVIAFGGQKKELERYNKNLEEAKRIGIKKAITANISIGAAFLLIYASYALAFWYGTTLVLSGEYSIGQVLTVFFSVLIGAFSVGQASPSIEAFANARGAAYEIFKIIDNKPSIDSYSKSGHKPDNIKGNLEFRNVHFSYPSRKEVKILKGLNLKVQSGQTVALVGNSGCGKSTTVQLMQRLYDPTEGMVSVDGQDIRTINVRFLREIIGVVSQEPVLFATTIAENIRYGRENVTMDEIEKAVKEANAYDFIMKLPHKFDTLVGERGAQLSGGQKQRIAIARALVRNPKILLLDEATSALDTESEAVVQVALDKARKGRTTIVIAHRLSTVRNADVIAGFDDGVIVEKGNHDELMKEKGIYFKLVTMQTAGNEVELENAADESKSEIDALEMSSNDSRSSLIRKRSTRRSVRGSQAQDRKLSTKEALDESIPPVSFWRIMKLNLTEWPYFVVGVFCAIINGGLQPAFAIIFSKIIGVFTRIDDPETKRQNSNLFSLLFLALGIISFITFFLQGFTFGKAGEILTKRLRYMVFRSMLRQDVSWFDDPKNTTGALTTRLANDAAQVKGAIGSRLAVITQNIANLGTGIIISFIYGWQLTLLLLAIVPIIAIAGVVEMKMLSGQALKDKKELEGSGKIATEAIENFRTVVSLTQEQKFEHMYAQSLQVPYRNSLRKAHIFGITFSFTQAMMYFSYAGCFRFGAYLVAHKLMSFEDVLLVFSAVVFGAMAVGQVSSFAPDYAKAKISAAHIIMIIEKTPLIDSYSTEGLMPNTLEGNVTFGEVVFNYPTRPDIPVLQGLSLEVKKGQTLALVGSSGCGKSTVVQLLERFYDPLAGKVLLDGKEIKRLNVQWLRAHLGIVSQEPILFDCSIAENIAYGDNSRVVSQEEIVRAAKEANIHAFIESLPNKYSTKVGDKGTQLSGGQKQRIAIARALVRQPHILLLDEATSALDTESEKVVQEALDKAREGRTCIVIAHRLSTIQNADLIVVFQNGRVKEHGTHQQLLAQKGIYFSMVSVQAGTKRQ
Sequence of MRP2 (Homo sapiens, UniProt Q92887) (Q92887 whole entry): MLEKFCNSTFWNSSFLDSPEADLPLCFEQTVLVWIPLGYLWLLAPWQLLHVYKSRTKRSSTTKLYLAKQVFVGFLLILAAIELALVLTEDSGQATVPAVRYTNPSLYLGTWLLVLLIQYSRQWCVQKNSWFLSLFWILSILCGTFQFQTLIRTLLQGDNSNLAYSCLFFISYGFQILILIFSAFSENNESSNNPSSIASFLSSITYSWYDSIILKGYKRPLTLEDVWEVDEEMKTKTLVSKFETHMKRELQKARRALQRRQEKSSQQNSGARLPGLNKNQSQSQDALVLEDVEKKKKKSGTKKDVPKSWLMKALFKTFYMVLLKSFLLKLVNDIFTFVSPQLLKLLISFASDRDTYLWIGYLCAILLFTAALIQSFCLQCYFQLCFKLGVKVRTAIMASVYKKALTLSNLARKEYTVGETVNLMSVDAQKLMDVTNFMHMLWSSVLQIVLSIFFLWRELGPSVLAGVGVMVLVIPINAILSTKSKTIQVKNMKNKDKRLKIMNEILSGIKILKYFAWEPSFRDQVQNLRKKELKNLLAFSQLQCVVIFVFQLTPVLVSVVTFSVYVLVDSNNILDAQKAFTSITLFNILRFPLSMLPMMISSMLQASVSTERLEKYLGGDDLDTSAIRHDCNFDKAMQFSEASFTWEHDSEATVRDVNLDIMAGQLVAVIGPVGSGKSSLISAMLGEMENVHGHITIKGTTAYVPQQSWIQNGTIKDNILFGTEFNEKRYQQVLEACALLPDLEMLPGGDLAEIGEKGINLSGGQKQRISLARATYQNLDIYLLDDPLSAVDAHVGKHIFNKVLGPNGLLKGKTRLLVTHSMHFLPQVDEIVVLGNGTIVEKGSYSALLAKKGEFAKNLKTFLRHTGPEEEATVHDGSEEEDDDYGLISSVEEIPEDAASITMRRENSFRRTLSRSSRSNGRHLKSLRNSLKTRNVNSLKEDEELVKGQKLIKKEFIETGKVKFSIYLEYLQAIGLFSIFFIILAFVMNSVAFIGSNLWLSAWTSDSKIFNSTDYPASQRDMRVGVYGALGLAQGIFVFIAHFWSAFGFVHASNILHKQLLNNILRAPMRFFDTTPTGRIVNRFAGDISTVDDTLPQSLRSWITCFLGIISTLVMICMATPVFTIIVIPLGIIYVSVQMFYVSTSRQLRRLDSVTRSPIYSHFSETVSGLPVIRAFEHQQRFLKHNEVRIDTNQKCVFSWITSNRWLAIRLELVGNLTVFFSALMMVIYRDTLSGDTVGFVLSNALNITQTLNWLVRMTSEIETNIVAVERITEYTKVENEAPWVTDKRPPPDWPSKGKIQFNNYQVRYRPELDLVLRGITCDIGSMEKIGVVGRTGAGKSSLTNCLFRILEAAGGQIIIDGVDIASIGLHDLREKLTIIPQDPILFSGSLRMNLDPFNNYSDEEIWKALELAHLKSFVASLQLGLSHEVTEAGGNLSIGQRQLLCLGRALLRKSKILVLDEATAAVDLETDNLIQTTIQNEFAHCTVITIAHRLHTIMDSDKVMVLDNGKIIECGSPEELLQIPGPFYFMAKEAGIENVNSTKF
Sequence of MRP2 (Rattus norvegicus, UniProt Q63120) (Q63120 whole entry): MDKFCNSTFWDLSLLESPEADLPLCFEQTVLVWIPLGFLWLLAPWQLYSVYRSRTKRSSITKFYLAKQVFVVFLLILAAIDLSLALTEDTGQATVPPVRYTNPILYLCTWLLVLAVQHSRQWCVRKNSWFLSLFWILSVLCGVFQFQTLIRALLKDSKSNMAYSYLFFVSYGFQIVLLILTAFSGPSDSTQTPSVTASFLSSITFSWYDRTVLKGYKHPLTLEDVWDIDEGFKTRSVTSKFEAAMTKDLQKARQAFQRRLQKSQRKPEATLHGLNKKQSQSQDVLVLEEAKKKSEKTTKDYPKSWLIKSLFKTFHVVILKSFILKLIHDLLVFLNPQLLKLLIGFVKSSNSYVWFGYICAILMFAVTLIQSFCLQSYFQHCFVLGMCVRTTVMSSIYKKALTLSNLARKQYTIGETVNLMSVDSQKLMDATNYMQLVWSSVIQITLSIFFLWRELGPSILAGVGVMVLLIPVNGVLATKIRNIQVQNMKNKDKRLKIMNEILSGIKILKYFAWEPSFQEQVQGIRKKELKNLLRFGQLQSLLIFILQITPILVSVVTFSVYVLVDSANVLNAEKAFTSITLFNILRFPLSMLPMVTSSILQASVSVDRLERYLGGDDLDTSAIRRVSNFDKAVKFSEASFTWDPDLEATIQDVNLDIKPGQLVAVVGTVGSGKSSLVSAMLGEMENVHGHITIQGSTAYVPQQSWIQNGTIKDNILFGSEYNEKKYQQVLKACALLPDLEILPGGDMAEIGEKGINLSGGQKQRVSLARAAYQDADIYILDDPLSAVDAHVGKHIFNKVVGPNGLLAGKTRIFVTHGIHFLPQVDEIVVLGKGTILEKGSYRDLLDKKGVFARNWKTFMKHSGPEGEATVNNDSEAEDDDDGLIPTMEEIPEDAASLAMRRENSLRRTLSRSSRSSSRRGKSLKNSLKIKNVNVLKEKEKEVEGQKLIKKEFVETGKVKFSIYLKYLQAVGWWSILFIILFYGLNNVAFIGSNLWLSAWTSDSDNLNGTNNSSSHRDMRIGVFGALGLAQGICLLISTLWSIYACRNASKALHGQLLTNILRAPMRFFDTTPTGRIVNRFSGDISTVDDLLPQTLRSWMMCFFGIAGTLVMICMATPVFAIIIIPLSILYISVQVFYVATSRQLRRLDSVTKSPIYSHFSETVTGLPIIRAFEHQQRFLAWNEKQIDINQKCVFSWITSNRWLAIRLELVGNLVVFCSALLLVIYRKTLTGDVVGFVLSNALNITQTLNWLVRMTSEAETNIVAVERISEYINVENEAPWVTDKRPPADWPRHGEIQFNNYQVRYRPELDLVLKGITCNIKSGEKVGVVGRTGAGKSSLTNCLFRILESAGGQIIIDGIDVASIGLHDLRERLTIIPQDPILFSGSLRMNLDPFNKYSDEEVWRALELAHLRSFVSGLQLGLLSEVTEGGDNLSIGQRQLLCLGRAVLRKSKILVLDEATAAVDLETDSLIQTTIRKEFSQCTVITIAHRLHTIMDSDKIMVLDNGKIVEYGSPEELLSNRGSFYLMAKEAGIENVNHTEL

COc1ccc(C(C)=O)c(O)c1 [Paeonol, 2’-hydroxy-4’-methoxyacetophenone]
cumulative release percentage (P%) (In vitro drug release): 36.05 ± 2.94% | Papp values at different concentrations [1]: no significant difference | Papp in each intestinal segment after adding Indo (MRP2 [2]): significantly increased | Papp in each intestinal segment after adding Res (BCRP [3]): significantly increased | Caco-2 cell viability (Caco-2 cells; concentration exceeds 10 μg/mL): significantly reduced | survival rate of Caco-2 cells (Caco-2 cells; within 10 μg/mL, 4 hours): greater than 90% | Papp A→B at 180 min, 2.5 μg/mL [4]: 3.25 ± 0.32 ×10⁻⁶ cm/s | Papp A→B at 180 min, 5 μg/mL [4]: 3.62 ± 0.13 ×10⁻⁶ cm/s | Papp A→B at 180 min, 10 μg/mL [4]: 3.65 ± 0.52 ×10⁻⁶ cm/s | Papp B→A at 180 min, 2.5 μg/mL [4]: 4.17 ± 0.22 ×10⁻⁶ cm/s | Papp B→A at 180 min, 5 μg/mL [4]: 5.19 ± 0.3 ×10⁻⁶ cm/s | Papp B→A at 180 min, 10 μg/mL [4]: 5.32 ± 0.67 ×10⁻⁶ cm/s | Papp value (AP-BL) with Ver (P-gp [5]): significantly increased | Papp value (AP-BL) with Indo (MRP2 [6]): significantly increased | Papp value (AP-BL) with Res (BCRP [7]): significantly increased | viability at 24 h, 5 μg/mL [8]: > 80% | IL-10 level vs LPS group [9]: increased | IL-6 level vs LPS group ([9]; p < 0.05): decreased | NO level vs LPS group ([9]; p < 0.05): decreased | TNF-α level vs LPS group ([9]; p < 0.05): decreased | Papp in each intestinal segment after adding Ver (P-gp [10]): significantly increased

O=C(O)c1cc(/N=N/c2ccc(S(=O)(=O)Nc3ccccn3)cc2)ccc1O [SASP]
colon histopathology finding (UC induced by DSS): no obvious lesions
